Type in all cases: functional, cell-based
One assay has as its system MCF7. Briefly: Cytotoxicity against human MCF7 cells after 48 hrs by sulforhodamine B assay. The conditions noted are these: MCF7, 48 h. Put shortly: (§1)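 Cells were seeded at 5×10^4–10^5 per well and allowed to attach for 24 h. Cells were then fixed and SRB-stained, washed with acetic acid, and the dye was recovered in Tris-EDTA for A564. Surviving fraction = OD treated/OD control. IC50 was taken as 50% growth inhibition relative to control, from mean values. Doxorubicin served as reference.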

The subject of the next assay is HCT-116. The experiment in a line: Cytotoxicity against human HCT116 cells after 48 hrs by sulforhodamine B assay. As to conditions: HCT-116, 48 h. Put shortly:
as §1
A general note: Sulforhodamine B stains cellular protein and so reports cell mass.

Another assay has as its system HepG2. The experiment in a line: Cytotoxicity against human HepG2 cells after 48 hrs by sulforhodamine B assay. The conditions noted are these: HepG2, 48 h. Put shortly:
as §1

The results in this text go back to ChEMBL document CHEMBL1926515, “Synthesis and QSAR study of novel cytotoxic spiro[3H-indole-3,2'(1'H)-pyrrolo[3,4-c]pyrrole]-2,3',5'(1H,2'aH,4'H)-triones” (Eur J Med Chem, 2012).

For orientation: IC50 means the concentration needed to halve the response being measured. Lower therefore signals greater potency in that assay.

With `CN1CC2C(=O)N(c3ccc(F)cc3)C(=O)C2C12C(=O)Nc1ccccc12` (configuration not stated), the figures for the IC50 in the assay with MCF7, in the assay with HCT-116 and in the assay on HepG2 were 33.9 µM, 42.4 µM and 87.3 µM, respectively.

As for `COc1ccc(N2C(=O)C3CN(C)C4(C(=O)Nc5ccc(OC)cc54)C3C2=O)cc1` (configuration not stated), the IC50 in the assay on MCF7 was 42.7 µM; in the assay with HCT-116 it was 40.9 µM; in the assay on HepG2, 49.7 µM.

Turning to `Cc1ccc(N2C(=O)C3CN(C)C4(C(=O)Nc5ccccc54)C3C2=O)cc1` (configuration not stated), the IC50 in the assay on MCF7 came to 37.6 µM; with HCT-116, 46.1 µM; with HepG2 it was 77.1 µM.

With `CN1CC2C(=O)N(c3ccc(Cl)cc3)C(=O)C2C12C(=O)Nc1ccc(Cl)cc12` (configuration not stated), the IC50 with MCF7 came to 40.6 µM; with HCT-116, 35.5 µM; in the assay with HepG2, 29.2 µM.

Take `Cc1ccc(N2C(=O)C3CN(C)C4(C(=O)Nc5ccc(Cl)cc54)C3C2=O)cc1` (configuration not stated): the IC50 in the assay on MCF7 is 49.9 µM; with HCT-116, > 126 µM; in the assay with HepG2, 63.2 µM.

`COc1ccc(N2C(=O)C3CN(C)C4(C(=O)Nc5ccccc54)C3C2=O)cc1` (configuration not stated): the IC50 was 48 µM in the assay with MCF7, 53.6 µM in the assay with HCT-116 and 72.5 µM in the assay with HepG2.

Regarding `COc1ccc2c(c1)C1(C(=O)N2)C2C(=O)N(c3ccccc3)C(=O)C2CN1C` (configuration not stated), the IC50 in the assay with MCF7 stood at 44.8 µM; in the assay on HCT-116, 34.1 µM; in the assay with HepG2, 44.2 µM.

Regarding `COc1ccc2c(c1)C1(C(=O)N2)C2C(=O)N(c3ccc(F)cc3)C(=O)C2CN1C` (configuration not stated), the IC50 in the assay on MCF7 stood at 44 µM; in the assay on HCT-116 it was 31.3 µM; with HepG2, 27.7 µM.

`CN1CC2C(=O)N(c3ccccc3)C(=O)C2C12C(=O)Nc1ccc(Cl)cc12` (configuration not stated): the IC50 in the assay on MCF7 was found to be 38.7 µM; in the assay with HCT-116, 33 µM; in the assay with HepG2 it was 33 µM.

In the case of `COc1ccc(N2C(=O)C3CN(C)C4(C(=O)Nc5ccc(Cl)cc54)C3C2=O)cc1` (configuration not stated), the 50% inhibitory concentration (IC50) stood at 38.1 µM in the assay with MCF7, 41 µM in the assay with HCT-116 and 28.9 µM in the assay on HepG2.

In the case of `CN1CC2C(=O)N(c3ccc(F)cc3)C(=O)C2C12C(=O)Nc1ccc(Cl)cc12` (configuration not stated), the values for the IC50 with MCF7, with HCT-116 and in the assay with HepG2 were 89.9 µM, 73.3 µM and 41.1 µM, respectively.

Turning to `COc1cccc2c1C(=O)c1c(O)c3c(c(O)c1C2=O)C[C@@](O)(C(=O)CO)C[C@@H]3O[C@H]1C[C@H](N)[C@H](O)[C@H](C)O1` [DOXORUBICIN], the figures for the IC50 in the assay with HCT-116 and with HepG2 were 6.86 µM and 7.36 µM, respectively.

Regarding `COc1ccc2c(c1)C1(C(=O)N2)C2C(=O)N(c3ccc(C)cc3)C(=O)C2CN1C` (configuration not stated), the IC50 worked out at 46.8 µM with MCF7, 46.2 µM in the assay with HCT-116 and 12.2 µM in the assay with HepG2.

As for `COc1ccc2c(c1)C1(C(=O)N2)C2C(=O)N(c3ccc(Cl)cc3)C(=O)C2CN1C` (configuration not stated), the IC50 in the assay with MCF7 amounted to 38.7 µM; in the assay on HCT-116 it was 47.4 µM; with HepG2, 43.4 µM.

For `CN1CC2C(=O)N(c3ccccc3)C(=O)C2C12C(=O)Nc1ccccc12` (configuration not stated), the IC50 in the assay with MCF7 was 35.6 µM; in the assay with HCT-116, 63.7 µM; in the assay with HepG2, 32.9 µM.

For `CN1CC2C(=O)N(c3ccc(Cl)cc3)C(=O)C2C12C(=O)Nc1ccccc12` (configuration not stated), the IC50 in the assay on MCF7 was 43 µM; in the assay with HCT-116, 36.8 µM; in the assay on HepG2 it was 32.4 µM.
